Assay results published in ChEMBL document CHEMBL4382192, “Discovery of a potent dual ALK and EGFR T790M inhibitor” (Eur J Med Chem, 2017).

Tests used:
[1] = biological target: Activin receptor type-1B (Homo sapiens) (UniProt P36896); test: Binding affinity to wild-type human ACVR1B (S187 to I505 residues) expressed in bacterial expression system assessed as residual binding level at 1 uM by Kinomescan method relative to control
[2] = biological target: RAC-beta serine/threonine-protein kinase (Homo sapiens) (UniProt P31751); test: Binding affinity to wild-type human partial length AKT2 expressed in bacterial expression system assessed as residual binding level at 1 uM by Kinomescan method relative to control
[3] = biological target: Cyclin-dependent kinase 11B (Homo sapiens) (UniProt P21127); test: Binding affinity to wild-type human partial length CDC2L1 (P353 to G692 residues) expressed in bacterial expression system assessed as residual binding level at 1 uM by Kinomescan method relative to control
[4] = biological target: CDK4/Cyclin D3 (Homo sapiens) (UniProt P11802+P30281); test: Binding affinity to wild-type human full length CDK4/cyclinD3 (M1 to E303 residues) expressed in mammalian expression system assessed as residual binding level at 1 uM by Kinomescan method relative to control
[5] = biological target: Serine/threonine-protein kinase DCLK1 (Homo sapiens) (UniProt O15075); test: Binding affinity to wild-type human partial length DCAMKL1 (L270 to A662 residues) expressed in mammalian expression system assessed as residual binding level at 1 uM by Kinomescan method relative to control
[6] = biological target: Myotonin-protein kinase (Homo sapiens) (UniProt Q09013); test: Binding affinity to wild-type human partial length DMPK (V47 to V415 residues) expressed in bacterial expression system assessed as residual binding level at 1 uM by Kinomescan method relative to control
[7] = biological target: Serine/threonine-protein kinase 17B (Homo sapiens) (UniProt O94768); test: Binding affinity to wild-type human full length DRAK2 (M1 to C372 residues) expressed in bacterial expression system assessed as residual binding level at 1 uM by Kinomescan method relative to control
[8] = tested on: Epidermal growth factor receptor (Homo sapiens), P00533 [T790M]; test: Binding affinity to human partial length EGFR T790M mutant (R669 to G1022 residues) expressed in mammalian expression system assessed as residual binding level at 1 uM by Kinomescan method relative to control
Method in brief: (§1)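 Kinome-wide selectivity panel run by the KINOMEscan method, with the test compound at a single concentration of 1 μM. Wild-type and mutant kinases were profiled in the same screen.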

[9] = tested on: Receptor-type tyrosine-protein kinase FLT3 (Homo sapiens), P36888 [UNDEFINED MUTATION]; test: Binding affinity to human partial length FLT3 ITD/D835V double mutant expressed in bacterial expression system assessed as residual binding level at 1 uM by Kinomescan method relative to control; method in brief: as §1
[10] = tested on: Mast/stem cell growth factor receptor Kit (Homo sapiens), P10721 [V559D]; test: Binding affinity to human partial length KIT V559D mutant (Y545 to D952 residues) expressed in bacterial expression system assessed as residual binding level at 1 uM by Kinomescan method relative to control; method in brief: as §1
[11] = biological target: MAP kinase-activated protein kinase 5 (Homo sapiens) (UniProt Q8IW41); test: Binding affinity to wild-type human partial length MAPKAPK5 (M1 to D322 residues) expressed in mammalian expression system assessed as residual binding level at 1 uM by Kinomescan method relative to control
[12] = biological target: Hepatocyte growth factor receptor (Homo sapiens) (UniProt P08581); test: Binding affinity to wild-type human partial length MET (D1010 to S1367 residues) expressed in bacterial expression system assessed as residual binding level at 1 uM by Kinomescan method relative to control
[13] = biological target: Misshapen-like kinase 1 (Homo sapiens) (UniProt Q8N4C8); test: Binding affinity to wild-type human partial length MINK (M1 to K312 residues) expressed in mammalian expression system assessed as residual binding level at 1 uM by Kinomescan method relative to control
[14] = biological target: Serine/threonine-protein kinase 24 (Homo sapiens) (UniProt Q9Y6E0); test: Binding affinity to wild-type human partial length MST3 (A30 to S311 residues) expressed in bacterial expression system assessed as residual binding level at 1 uM by Kinomescan method relative to control
[15] = biological target: Cyclin-dependent kinase 17 (Homo sapiens) (UniProt Q00537); test: Binding affinity to wild-type human full length PCTK2 (M1 to F523 residues) expressed in bacterial expression system assessed as residual binding level at 1 uM by Kinomescan method relative to control
Method in brief: (§2)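 Single-point kinome-wide KINOMEscan binding panel, test compound at 1 μM, run by the provider's standard protocol.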

[16] = biological target: 3-phosphoinositide-dependent protein kinase 1 (Homo sapiens) (UniProt O15530); test: Binding affinity to wild-type human full length PDPK1 (M1 to Q556 residues) expressed in bacterial expression system assessed as residual binding level at 1 uM by Kinomescan method relative to control; method in brief: as §2
[17] = biological target: Phosphorylase b kinase gamma catalytic chain, skeletal muscle/heart isoform (Homo sapiens) (UniProt Q16816); test: Binding affinity to wild-type human full length PHKG1 (M1 to Y387 residues) expressed in bacterial expression system assessed as residual binding level at 1 uM by Kinomescan method relative to control; method in brief: as §2
[18] = biological target: Phosphatidylinositol 4-kinase beta (Homo sapiens) (UniProt Q9UBF8); test: Binding affinity to wild-type human full length PIK4CB (M1 to M828 residues) expressed in mammalian expression system assessed as residual binding level at 1 uM by Kinomescan method relative to control; method in brief: as §2
[19] = biological target: Serine/threonine-protein kinase PLK2 (Homo sapiens) (UniProt Q9NYY3); test: Binding affinity to wild-type human partial length PLK2 (H58 to F354 residues) expressed in mammalian expression system assessed as residual binding level at 1 uM by Kinomescan method relative to control
[20] = tested on: Proto-oncogene tyrosine-protein kinase receptor Ret (Homo sapiens), P07949 [M918T]; test: Binding affinity to human partial length RET M918T mutant (E713 to D1014 residues) expressed in bacterial expression system assessed as residual binding level at 1 uM by Kinomescan method relative to control; method in brief: as §1
[21] = biological target: TGF-beta receptor type-2 (Homo sapiens) (UniProt P37173); test: Binding affinity to wild-type human partial length TGFBR2 (I218 to K567 residues) expressed in bacterial expression system assessed as residual binding level at 1 uM by Kinomescan method relative to control
[22] = biological target: TRAF2 and NCK-interacting protein kinase (Homo sapiens) (UniProt Q9UKE5); test: Binding affinity to wild-type human partial length TNIK (D4 to K311 residues) expressed in bacterial expression system assessed as residual binding level at 1 uM by Kinomescan method relative to control
[23] = biological target: Serine/threonine-protein kinase WNK4 (Homo sapiens) (UniProt Q96J92); test: Binding affinity to wild-type human partial length WNK4 (A31 to D461 residues) expressed in mammalian expression system assessed as residual binding level at 1 uM by Kinomescan method relative to control
[24] = biological target: Mitogen-activated protein kinase kinase kinase 19 (Homo sapiens) (UniProt Q56UN5); test: Binding affinity to wild-type human partial length YSK4 (T1019 to H1328 residues) expressed in mammalian expression system assessed as residual binding level at 1 uM by Kinomescan method relative to control

Chain of Cyclin-dependent kinase 17 (Homo sapiens) (Q00537 whole entry, looked up, the tested form may be a part): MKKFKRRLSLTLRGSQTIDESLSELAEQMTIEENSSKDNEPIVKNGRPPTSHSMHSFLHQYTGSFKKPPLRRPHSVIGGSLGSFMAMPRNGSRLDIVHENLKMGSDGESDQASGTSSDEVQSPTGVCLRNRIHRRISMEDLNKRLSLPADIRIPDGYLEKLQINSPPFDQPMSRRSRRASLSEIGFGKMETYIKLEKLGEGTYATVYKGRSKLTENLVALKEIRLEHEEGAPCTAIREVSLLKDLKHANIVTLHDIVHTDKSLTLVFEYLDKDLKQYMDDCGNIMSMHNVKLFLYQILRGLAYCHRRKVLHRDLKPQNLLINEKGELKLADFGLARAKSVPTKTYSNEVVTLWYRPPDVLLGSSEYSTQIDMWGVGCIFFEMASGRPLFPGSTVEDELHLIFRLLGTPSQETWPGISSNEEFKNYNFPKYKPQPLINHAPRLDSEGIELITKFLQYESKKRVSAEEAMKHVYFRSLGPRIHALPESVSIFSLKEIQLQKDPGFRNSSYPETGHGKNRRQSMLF
Chain of Proto-oncogene tyrosine-protein kinase receptor Ret (Homo sapiens), P07949 [M918T] (P07949 whole entry M918T, the tested form may be a part): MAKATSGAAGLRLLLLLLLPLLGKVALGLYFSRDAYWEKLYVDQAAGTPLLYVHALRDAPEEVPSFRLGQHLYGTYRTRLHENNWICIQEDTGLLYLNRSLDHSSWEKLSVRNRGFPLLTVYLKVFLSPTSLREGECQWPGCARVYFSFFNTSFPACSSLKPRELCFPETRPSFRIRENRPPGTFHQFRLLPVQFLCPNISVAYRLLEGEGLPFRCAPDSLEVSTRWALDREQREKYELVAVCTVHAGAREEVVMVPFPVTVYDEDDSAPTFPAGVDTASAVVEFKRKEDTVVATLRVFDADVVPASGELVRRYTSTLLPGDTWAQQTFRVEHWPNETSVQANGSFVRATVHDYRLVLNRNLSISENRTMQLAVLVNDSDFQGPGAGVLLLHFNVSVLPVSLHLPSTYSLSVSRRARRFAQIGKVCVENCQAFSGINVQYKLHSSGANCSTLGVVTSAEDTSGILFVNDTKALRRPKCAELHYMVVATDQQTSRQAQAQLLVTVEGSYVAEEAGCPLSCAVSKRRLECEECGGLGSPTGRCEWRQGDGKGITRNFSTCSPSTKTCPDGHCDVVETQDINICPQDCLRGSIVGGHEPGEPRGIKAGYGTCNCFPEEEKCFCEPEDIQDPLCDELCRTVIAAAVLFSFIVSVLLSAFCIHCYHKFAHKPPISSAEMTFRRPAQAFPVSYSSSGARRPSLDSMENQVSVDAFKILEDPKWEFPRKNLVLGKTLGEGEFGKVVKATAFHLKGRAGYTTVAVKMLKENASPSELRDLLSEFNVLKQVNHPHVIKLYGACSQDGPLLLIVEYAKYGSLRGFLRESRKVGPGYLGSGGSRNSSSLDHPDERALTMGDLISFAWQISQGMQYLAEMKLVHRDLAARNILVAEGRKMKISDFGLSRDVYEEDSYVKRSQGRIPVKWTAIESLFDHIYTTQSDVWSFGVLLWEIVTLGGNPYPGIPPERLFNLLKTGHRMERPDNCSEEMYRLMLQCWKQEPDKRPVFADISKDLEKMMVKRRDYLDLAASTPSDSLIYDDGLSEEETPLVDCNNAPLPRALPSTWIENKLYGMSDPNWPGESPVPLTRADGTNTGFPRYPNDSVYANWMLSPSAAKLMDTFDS
Chain of Mast/stem cell growth factor receptor Kit (Homo sapiens), P10721 [V559D] (P10721 whole entry V559D, the tested form may be a part): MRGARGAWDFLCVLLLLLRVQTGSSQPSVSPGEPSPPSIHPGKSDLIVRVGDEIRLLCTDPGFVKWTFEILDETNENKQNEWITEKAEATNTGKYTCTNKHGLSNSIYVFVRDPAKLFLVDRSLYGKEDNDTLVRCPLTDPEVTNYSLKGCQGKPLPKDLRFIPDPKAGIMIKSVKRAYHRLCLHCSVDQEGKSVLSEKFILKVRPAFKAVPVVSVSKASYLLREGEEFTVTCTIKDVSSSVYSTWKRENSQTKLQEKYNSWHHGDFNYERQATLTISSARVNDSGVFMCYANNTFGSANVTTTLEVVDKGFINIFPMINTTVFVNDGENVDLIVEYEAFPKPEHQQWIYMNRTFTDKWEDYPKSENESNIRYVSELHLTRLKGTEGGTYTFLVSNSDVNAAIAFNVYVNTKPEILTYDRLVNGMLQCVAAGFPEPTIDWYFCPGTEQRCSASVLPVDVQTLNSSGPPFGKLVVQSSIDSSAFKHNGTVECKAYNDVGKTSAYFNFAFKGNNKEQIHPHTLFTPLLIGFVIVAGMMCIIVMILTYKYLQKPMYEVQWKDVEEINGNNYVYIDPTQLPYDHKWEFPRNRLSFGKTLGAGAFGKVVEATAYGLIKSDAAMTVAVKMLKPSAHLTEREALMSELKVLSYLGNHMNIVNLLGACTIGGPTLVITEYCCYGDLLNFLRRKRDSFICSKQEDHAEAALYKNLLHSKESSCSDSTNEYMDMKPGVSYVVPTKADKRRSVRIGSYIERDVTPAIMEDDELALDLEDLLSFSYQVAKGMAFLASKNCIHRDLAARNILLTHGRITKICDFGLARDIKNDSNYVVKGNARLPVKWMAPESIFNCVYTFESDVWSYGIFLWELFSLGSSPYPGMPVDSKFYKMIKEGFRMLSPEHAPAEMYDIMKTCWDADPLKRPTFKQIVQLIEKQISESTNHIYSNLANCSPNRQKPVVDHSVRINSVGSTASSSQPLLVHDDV
Chain of Receptor-type tyrosine-protein kinase FLT3 (Homo sapiens), P36888 [UNDEFINED MUTATION] (P36888 whole entry, looked up, stated change not applied, the tested form may be a part): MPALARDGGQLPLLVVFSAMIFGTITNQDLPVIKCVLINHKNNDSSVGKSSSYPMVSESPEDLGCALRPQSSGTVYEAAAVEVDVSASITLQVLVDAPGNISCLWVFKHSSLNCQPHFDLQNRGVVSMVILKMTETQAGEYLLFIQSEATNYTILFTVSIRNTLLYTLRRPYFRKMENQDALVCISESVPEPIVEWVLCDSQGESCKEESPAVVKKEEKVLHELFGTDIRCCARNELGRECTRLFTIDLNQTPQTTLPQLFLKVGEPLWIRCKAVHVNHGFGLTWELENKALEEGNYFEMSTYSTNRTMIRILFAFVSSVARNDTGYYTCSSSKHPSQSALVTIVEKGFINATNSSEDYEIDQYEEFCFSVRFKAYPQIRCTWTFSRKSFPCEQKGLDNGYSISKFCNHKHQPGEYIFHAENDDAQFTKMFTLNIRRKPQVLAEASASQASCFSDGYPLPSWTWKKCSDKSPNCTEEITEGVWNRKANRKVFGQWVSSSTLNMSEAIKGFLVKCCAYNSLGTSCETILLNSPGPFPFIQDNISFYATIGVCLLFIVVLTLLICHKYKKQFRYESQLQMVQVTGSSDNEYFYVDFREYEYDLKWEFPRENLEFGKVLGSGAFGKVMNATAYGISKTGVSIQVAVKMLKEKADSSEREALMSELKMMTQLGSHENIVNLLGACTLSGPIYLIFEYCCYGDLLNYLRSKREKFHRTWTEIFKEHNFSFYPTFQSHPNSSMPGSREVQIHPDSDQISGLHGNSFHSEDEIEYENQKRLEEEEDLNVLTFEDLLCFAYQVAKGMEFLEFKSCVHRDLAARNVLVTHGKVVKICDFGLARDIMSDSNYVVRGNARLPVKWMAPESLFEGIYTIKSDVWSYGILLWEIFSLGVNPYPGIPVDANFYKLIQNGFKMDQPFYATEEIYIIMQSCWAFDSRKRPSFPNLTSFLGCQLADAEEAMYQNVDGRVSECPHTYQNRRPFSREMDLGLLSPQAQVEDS
Chain of Hepatocyte growth factor receptor (Homo sapiens) (P08581 whole entry, the tested form may be a part): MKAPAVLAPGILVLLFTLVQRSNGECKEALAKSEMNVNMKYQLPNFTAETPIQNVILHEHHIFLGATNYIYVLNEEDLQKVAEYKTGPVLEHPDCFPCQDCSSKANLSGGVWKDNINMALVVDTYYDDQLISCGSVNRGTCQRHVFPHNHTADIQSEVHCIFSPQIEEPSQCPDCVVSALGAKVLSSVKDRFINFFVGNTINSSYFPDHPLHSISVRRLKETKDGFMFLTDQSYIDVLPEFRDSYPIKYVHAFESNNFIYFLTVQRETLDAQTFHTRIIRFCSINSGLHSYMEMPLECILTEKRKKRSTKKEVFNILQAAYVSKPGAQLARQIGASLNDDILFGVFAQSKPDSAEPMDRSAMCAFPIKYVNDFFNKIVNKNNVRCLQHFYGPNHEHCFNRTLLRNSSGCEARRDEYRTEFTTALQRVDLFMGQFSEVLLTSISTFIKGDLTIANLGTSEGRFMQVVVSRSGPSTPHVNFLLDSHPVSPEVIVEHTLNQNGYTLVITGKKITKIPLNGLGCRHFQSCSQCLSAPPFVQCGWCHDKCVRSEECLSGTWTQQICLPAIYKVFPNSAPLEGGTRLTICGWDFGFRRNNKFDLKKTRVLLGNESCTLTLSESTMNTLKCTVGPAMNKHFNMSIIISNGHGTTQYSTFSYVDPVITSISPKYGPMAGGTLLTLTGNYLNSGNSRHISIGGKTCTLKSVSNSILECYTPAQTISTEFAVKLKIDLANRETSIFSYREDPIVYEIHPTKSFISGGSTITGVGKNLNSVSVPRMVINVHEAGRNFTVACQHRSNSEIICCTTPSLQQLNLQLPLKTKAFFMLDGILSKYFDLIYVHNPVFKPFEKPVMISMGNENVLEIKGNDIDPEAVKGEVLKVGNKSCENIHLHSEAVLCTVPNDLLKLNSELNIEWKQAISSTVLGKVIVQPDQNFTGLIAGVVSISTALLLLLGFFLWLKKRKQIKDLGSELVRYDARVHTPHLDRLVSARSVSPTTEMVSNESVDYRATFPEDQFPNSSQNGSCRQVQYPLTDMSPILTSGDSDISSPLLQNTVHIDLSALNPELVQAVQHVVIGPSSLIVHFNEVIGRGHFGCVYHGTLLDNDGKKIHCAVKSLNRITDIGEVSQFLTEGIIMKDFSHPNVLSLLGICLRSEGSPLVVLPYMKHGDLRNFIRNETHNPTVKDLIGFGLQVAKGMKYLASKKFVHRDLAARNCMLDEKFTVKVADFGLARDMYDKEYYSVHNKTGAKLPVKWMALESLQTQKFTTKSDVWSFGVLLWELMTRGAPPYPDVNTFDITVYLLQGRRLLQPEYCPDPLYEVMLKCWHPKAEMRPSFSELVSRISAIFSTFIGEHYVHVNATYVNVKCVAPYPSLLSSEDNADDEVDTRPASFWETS

C=CC(=O)Nc1cc(Nc2ncc(Cl)c(Nc3ccccc3S(=O)(=O)C(C)C)n2)c(OC)cc1N(C)CCN(C)C
Activity [1]: 16%
Activity [2]: 94%
Activity [3]: 75%
Activity [4]: 55%
Activity [5]: 14%
Activity [6]: 91%
Activity [7]: 100%
Activity [8]: 0%
Activity [9]: 12%
Activity [10]: 31%
Activity [11]: 100%
Activity [12]: 30%
Activity [13]: 34%
Activity [14]: 39%
Activity [15]: 74%
Activity [16]: 94%
Activity [17]: 24%
Activity [18]: 69%
Activity [19]: 87%
Activity [20]: 9.7%
Activity [21]: 82%
Activity [22]: 61%
Activity [23]: 94%
Activity [24]: 14%
